Screens: PubChem, The Scripps Research Institute Molecular Screening Center
Shown is part of a subset that was picked to be rich in hits.
RORa inhibitor – blocks the human nuclear receptor RORA; P35398; CHO-K1 Gal4-RORA LBD luciferase reporter, luminescence; inhibition, % at 10 µM; hit rate 0.43% among 65,000; AID 561;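 active means inhibition above the mean of all tested compounds plus 3 SD, cut at about 52% in these data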;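 further: 0% = RORA-transfected cells with DMSO and 100% = mock-transfected cells lacking RORA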
Target sequence (P35398 whole entry, looked up, the tested form may be a part): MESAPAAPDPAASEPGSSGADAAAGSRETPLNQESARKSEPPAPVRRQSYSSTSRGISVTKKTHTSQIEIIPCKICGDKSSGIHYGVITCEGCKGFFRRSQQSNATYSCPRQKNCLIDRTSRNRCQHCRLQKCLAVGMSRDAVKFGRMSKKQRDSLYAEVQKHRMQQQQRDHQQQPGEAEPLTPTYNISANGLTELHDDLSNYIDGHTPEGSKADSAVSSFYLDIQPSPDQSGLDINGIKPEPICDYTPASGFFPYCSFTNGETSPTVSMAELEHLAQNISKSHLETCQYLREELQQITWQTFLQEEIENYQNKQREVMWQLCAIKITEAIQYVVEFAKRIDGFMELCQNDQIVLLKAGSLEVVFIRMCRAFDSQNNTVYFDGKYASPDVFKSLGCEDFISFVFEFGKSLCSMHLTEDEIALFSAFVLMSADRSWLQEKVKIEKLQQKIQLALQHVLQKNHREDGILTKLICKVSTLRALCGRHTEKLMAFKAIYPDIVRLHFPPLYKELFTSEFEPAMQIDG
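Test system: CHO-K1 cells with Gal4-hRORA LBD fusion and pG5-luc reporter / Compound: single concentration per compound, 10 µM final / Schedule: 20 h compound treatment, 37 °C / Signal: luminescence from basal luciferase reporter expression / Read-out: % inhibition / Control set: mock-transfected cells as 100%, +RORA DMSO cells as 0% / Replicates: tested once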
* marks the source's active call; other numbers are inactive results.

SMILES	RORa inhibitor
CCOc1ccc(-c2nnc3ccc(SCc4ccc(C(=O)OC)o4)nn23)cc1	-5
COc1ccc(Cc2nnc(NC(=O)Cc3cccs3)s2)cc1OC	-5
O=C(Nc1nc(-c2ccccc2)cs1)c1cccs1	-57
COc1ccc(-c2cc3nc4n(c(=O)c3s2)CCOC4)cc1	60*
Cn1nnc(NC(=O)CSc2ccc(Cl)cc2)n1	-10
O=P(O)(O)c1ccccc1OCc1ccccc1	-8
c1ccc(CCCc2nc(-c3ccccn3)no2)cc1	-50
Brc1ccc(-c2nc(-c3ccccc3)no2)o1	-68
CCN(CC)S(=O)(=O)c1ccc(NC(=O)c2ccccn2)cc1	-49
O=C(CCCN1C(=O)c2ccccc2C1=O)N1CCC(c2ccccc2)C1 (stereo not drawn)	29
Cc1cc(C(F)F)n2nc(C(=O)Nc3ccccc3Br)nc2n1	-8
Cn1c(NC(=O)C2c3ccccc3Oc3ccccc32)cc(=O)n(C)c1=O	-19
NC(=O)CSc1nnc(Cc2ccc3c(c2)OCO3)n1C1CCCCC1	-7
c1ccc(Nc2cc(Nc3ccccc3)[nH]n2)cc1	-9
CCCCN1c2cc(C)c(O)cc2C(C(=O)OCC)C1C (stereo not drawn)	5
CCOC(=O)C1C(C)=CC(=O)CC1c1ccco1 (stereo not drawn)	-3
Cc1c(C(=O)Nc2ccncc2)oc2c1C(=O)CC(C)(C)C2	6
Cc1ccc(-c2nc(-c3ccccn3)no2)cc1	90*
Cc1cccc(NC(=O)Nc2ccc(C#N)cc2)n1	60*
Nc1ccc2oc(-c3cc(Br)ccc3Cl)nc2c1	58*
Cc1ccccc1S(=O)(=O)Cc1ccc(C(=O)NCCCOC(C)C)o1	17
CCOC(=O)Cc1cc(=O)n2[nH]c(C)c(-c3ccccc3)c2n1	-6
O=C(CSCC(=O)NCc1ccco1)NCc1ccco1	8
Cc1nc(NC(C)c2ccccc2)c2oc3ccccc3c2n1 (stereo not drawn)	58*
CCCCn1c(SCc2nnc(-c3ccccc3)o2)nc2c1c(=O)n(C)c(=O)n2C	6
SMILES	RORa inhibitor
O=C(Nc1ccc(-c2nc3ccccc3o2)cc1)c1ccc2c(c1)OCO2	6
CN(C)S(=O)(=O)c1ccc(NC(=O)c2ccccn2)cc1	-57
Cc1cccc(NC(=O)CSc2nnc(-c3ccc(S(=O)(=O)N4CCOCC4)cc3)n2C)c1	17
CC1CCN(C(=O)CSc2nnc(-c3ccc(S(=O)(=O)N4CCOCC4)cc3)n2C)CC1	8
CC1Cc2ccccc2N1C(=O)CSc1nnc(-c2ccc(S(=O)(=O)N3CCCC3)cc2)o1 (stereo not drawn)	0
O=C(OCc1nnc(-c2ccccc2)o1)c1ccc(S(=O)(=O)NCc2ccco2)cc1	18
CC(=O)c1cc2c(cc1NC(=O)CN1CCN(c3cccc(C(F)(F)F)c3)CC1)OCO2	12
c1ccc(-c2cn3c4c(sc3n2)CCCC4)cc1	74*
COc1ccc(-c2noc(-c3ccccc3Cl)n2)cc1OC	-82
O=C(CN(CCO)c1ccccc1)NC12CC3CC(CC(C3)C1)C2	24
COc1ccc(CNc2cc(C)nc3ncnn23)c(OC)c1	67*
Cc1cccc(-n2c(CNC(=O)c3ccccc3)nnc2SCC(=O)Nc2nccs2)c1	-7
CCOC(=O)CS(=O)(=O)c1nc(-c2ccc(F)cc2)cc(C(F)(F)F)n1	61*
Clc1ccc(C2=Nn3c(nnc3-c3n[nH]c4c3CCC4)SC2)cc1	17
CCCCNc1cc(=O)n(C)c(=O)[nH]1	4
CC(NC(=O)Nc1nnc(C(F)(F)F)s1)(C(F)(F)F)C(F)(F)F	94*
COc1ccc(C(NC(=O)C(C)(C)C)NC(=O)C(C)(C)C)cc1	25
COc1cccc(NC(=O)Cn2c(SCC(=O)N3CCOCC3)nc3ccccc32)c1	-17
COc1ccc(S(=O)(=O)N2CCC(n3cnc4cc(C(F)(F)F)ccc43)CC2)cc1	18
CN1CCC2(CC1)Nc1nc(SCc3ccc(Cl)cc3)nn1C1=C2CN(C)CC1	7
COc1ccc(C(=O)NC(=O)Nc2cc(C)ccn2)cc1	70*
Cc1ccccc1C(=O)/C=C1\NC(=O)CS1	16
CCOC(=O)c1[nH]c(C)c(C(=O)c2cc(F)ccc2F)c1C	8
Cc1cc(C(=O)CSc2nnc(-c3ccco3)o2)c(C)n1Cc1ccco1	2
Cc1nnc2c3cnn(-c4ccc(Cl)cc4)c3ncn12	-65
SMILES	RORa inhibitor
CCSc1cc(C2C(C#N)=C(N)OC(C)=C2C(=O)OC)c(C)o1 (stereo not drawn)	2
CN=c1scc(C)n1/N=C/c1ccc(O)cc1O	63*
CNc1nc2c(c(=O)[nH]c(=O)n2C)n1CCOC	9
COc1ccc(C(=O)CN2CCN(c3ccc(F)cc3)CC2)cc1OC	14
c1ccc(Cc2nc(-c3ccccn3)no2)cc1	-61
CC(=O)N1CCN(c2ccc(Nc3nc(C)nc4c3oc3ccccc34)cc2)CC1	-18
COc1ccc(CC(=O)Nc2cccc(-c3nnc(-c4cccc(C)c4)o3)c2)cc1OC	87*
Cc1ccc(Sc2oc(/C=N/n3cnnc3)cc2Br)cc1	16
CC(=O)Nc1nc2ccc(-c3nc4ccccc4o3)cc2s1	-69
CC(C)C(=O)N1CCN(c2nc(-c3ccccc3)c3c(c2C#N)CCCC3)CC1	33
C=CCN(CC(=O)NCc1ccccc1)C(=O)c1csnn1	13
CCCCCOC(=O)c1[nH]c2c(c1C)C(=O)CC(c1ccco1)C2 (stereo not drawn)	54*
c1ccc(N2CCN(c3nc4cc5c(cc4s3)OCCO5)CC2)cc1	-77
O=C(c1ccc(-c2nnc(-c3ccccc3)o2)cc1)N1CCCCCC1	-60
CC1CCCCC1NC(=O)CSc1nc2ccccc2c(=O)n1Cc1ccco1 (stereo not drawn)	17
O=S(=O)(Cc1ccccc1)N1CCc2ccccc21	6
O=C(NC1CCCc2ccccc21)C1CCN(c2c(N3CCCC3)c(=O)c2=O)CC1 (stereo not drawn)	-6
CC(=O)N1CCC2(CC1)CC(=O)c1cc(OCC(=O)NCc3ccco3)ccc1O2	11
CCn1cc(C(=O)Nc2cc3c(cc2NC(C)=O)OCCO3)c(=O)c2ccc(C)nc21	3
COc1ccc(C2=Nn3c(nnc3-c3ccccc3OC)SC2)cc1OC	55*
COc1cc2c(cc1OC)C(=NCCC(=O)O)NC(C)(C)C2	3
O=C(CSc1cn(Cc2ccccc2)c2ccccc12)Nc1nccs1	-76
CCOc1ccc(-c2cc(C(=O)NCCCN3CCN(CC)CC3)c3ccccc3n2)cc1	-32
CN1CCN(C(=O)CN(c2cccc(Cl)c2)S(=O)(=O)c2ccccc2)CC1	-48
COc1cc2c(cc1OC)C(C)N(C(=O)c1cc3ccccc3o1)CC2 (stereo not drawn)	64*
O=C(NCc1ccco1)c1cnn2c(C(F)(F)F)cc(-c3cccs3)nc12	2
CNc1sc(C(=O)c2cccs2)c(N)c1-c1nc2ccccc2s1	-33
Cn1c(=O)oc2cc(S(=O)(=O)NCC3CCCO3)ccc21 (stereo not drawn)	-16
CCOc1ccc2nc(N3CCCC(C(=O)NCCCN4CCOCC4)C3)sc2c1 (stereo not drawn)	2
COc1cccc(NC(=O)CNC(C)CCC(C)C)c1 (stereo not drawn)	14
